The results in this text go back to ChEMBL document CHEMBL1123103, “Pyrimidinones. 1. 2-Amino-5-halo-6-aryl-4(3H)-pyrimidinones. Interferon-inducing antiviral agents” (1985).

Structures are written as SMILES. Some results are limits rather than exact numbers.

Format in all cases: functional
The test system of assay [1] is Mus musculus. Briefly: Protection index after intraperitoneal administration (25 mg/kg/day) against herpes simplex virus type-1 (HSV-1) infected mice [protection index=(control mortality-treated mortality)/control mortality]. An outline of the steps: (§1)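 ICR or CD-1 mice got drug ip in saline as the total daily dose (mg/kg/day). It was split into doses at -40, -28, -20, -3 and +3 h relative to ip inoculation with 5.6×10^4 pfu HSV-1. Mice were followed for 22 days, 15/group. Protection index = (control mortality − treated mortality)/control mortality; >0.25 counted active. Only the lowest protective dose is recorded.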

For assay [2], the system named is Mus musculus. The experiment in a line: The compound was evaluated for the serum interferon response from a single 800 mg/kg intraperitoneal administration in vesicular stomatitis virus on […] cells; Range 500-1000 units/mL. An outline of the steps: (§2)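 Mice got a single ip 800 mg/kg dose. Blood was drawn 3, 6, 8 and 12 h later from five mice per group and pooled. Interferon titer was measured by plaque reduction with vesicular stomatitis virus on L929 cells. Titer is the reciprocal serum dilution cutting plaques by 50% versus untreated cultures. Peak response within 24 h was banded: ≥2000, ~500-1000, ~50-500, ~10-50 U/mL.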

Assay [3] deals with Semliki Forest virus. Briefly: Antiviral activity against Forest virus (SFV). In outline:
(§3)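 ICR or CD-1 mice of both sexes got one drug dose by the route in the line (ip, po or sc). The drug was a suspension in 0.9% NaCl or in a CMC/polysorbate 80/benzyl alcohol/NaCl vehicle. […] Deaths were recorded daily for 6 days, 24 mice/group. ED50 is the minimal dose protecting 50% of mice, by probit analysis.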

Assay [4] deals with Semliki Forest virus. Briefly: Effective dose administered subcutaneously againist Forest virus infected mice. The settings on record: sc. An outline of the steps: as §3
Assay [5] relates to Semliki Forest virus. The experiment in a line: Effective dose administered perorally againist Forest virus infected mice. The settings on record: po. In outline:
as §3

For assay [6], the system named is Mus musculus. The experiment in a line: The compound was evaluated for the serum interferon response from a single 800 mg/kg intraperitoneal administration in vesicular stomatitis virus on […] cells; range 500-1000 units/mL. An outline of the steps: as §2
The next assay concerns Human alphaherpesvirus 1. The experiment in a line: Intraperitoneal administration against herpes simplex virus type-1 (HSV-1) infected mice. In outline:
as §1

For assay [7], the system named is Mus musculus. The experiment in a line: The compound was evaluated for the serum interferon response from a single 800 mg/kg intraperitoneal administration in vesicular stomatitis virus on […] cells; Range 50-500 units/mL. In outline:
as §2

Assay [8] has as its system Vesicular stomatitis virus. Briefly: Evaluation for serum interferon response from a single 800 mg/kg intraperitoneal administration in vesicular stomatitis virus on […] cells. An outline of the steps: as §2
The subject of assay [9] is Mus musculus. The experiment in a line: Protection index after intraperitoneal administration (50 mg/kg/day) against herpes simplex virus type-1 (HSV-1) infected mice [protection index=(control mortality-treated mortality)/control mortality]. In outline:
as §1

The subject of assay [10] is Mus musculus. Briefly: Evaluation for serum interferon response from a single 800 mg/kg intraperitoneal administration in vesicular stomatitis virus on […] cells; Range 10-50 units/mL. In outline: as §2
Assay [11] deals with Mus musculus. The experiment in a line: The compound was evaluated for the serum interferon response from a single 800 mg/kg intraperitoneal administration in vesicular stomatitis virus on […] cells; range 50-500. An outline of the steps: as §2

For the molecule `Nc1nc(O)c(I)c(-c2cccc(F)c2)n1`, the Protection index with Mus musculus [1] was 0.25. This molecule returned an IFN in the assay on Mus musculus [2] of 500 units/mL. For the same molecule, the ED50 (in general, the midpoint of the dose-response relation) in the assay on Semliki Forest virus [3] is 10 mg/kg; in the assay with Semliki Forest virus [4], 80 mg/kg; in the assay with Semliki Forest virus [5] it was greater than 400 mg/kg.

In the case of `Nc1nc(O)c(I)c(-c2cnccn2)n1`, the ED50 in the assay with Semliki Forest virus [3] was 275 mg/kg; in the assay on Semliki Forest virus [4] it was greater than 400 mg/kg; in the assay with Semliki Forest virus [5] it was greater than 400 mg/kg. Also, the IFN with Mus musculus [6] amounted to 500 units/mL.

In the case of `Nc1nc(O)c(Br)c(-c2cccc(C(F)(F)F)c2)n1`, in the assay on Human alphaherpesvirus 1, the Protection index is listed as 0.53. In addition, the values for the ED50 in the assay on Semliki Forest virus [3], in the assay with Semliki Forest virus [4] and in the assay with Semliki Forest virus [5] were 200 mg/kg, greater than 400 mg/kg and greater than 400 mg/kg, respectively. In addition, the IFN in the assay with Mus musculus [7] is 50 mL.

With `Nc1nc(O)c(Cl)c(-c2cc(F)ccc2F)n1`, the IFN in the assay with Mus musculus [2] is given as 500 units/mL. Moreover, the values for the ED50 in the assay on Semliki Forest virus [3] and in the assay on Semliki Forest virus [5] were 165 mg/kg and greater than 400 mg/kg, respectively.

`Cc1ccccc1-c1nc(N)nc(O)c1Cl` had a Protection index in the assay on Human alphaherpesvirus 1 of 0.13. Besides, the ED50 in the assay on Semliki Forest virus [3] was 130 mg/kg; with Semliki Forest virus [4], 350 mg/kg; in the assay on Semliki Forest virus [5], greater than 400 mg/kg. For the same molecule, the IFN in the assay on Mus musculus [6] was found to be 500 units/mL.

In the assay on Human alphaherpesvirus 1, `Nc1nc(O)c(Cl)c(-c2cnccn2)n1` yielded a Protection index of 0.07. In addition, the ED50 with Semliki Forest virus [3] is 110 mg/kg; with Semliki Forest virus [4], greater than 400 mg/kg; in the assay with Semliki Forest virus [5] it was 395 mg/kg. Further, the IFN with Mus musculus [6] worked out at 500 units/mL.

In turn, `Nc1nc(O)c(Br)c(-c2cccc(F)c2)n1` came in with a Protection index with Mus musculus [1] of 0.64. The ED50 in the assay with Semliki Forest virus [3] came out at 70 mg/kg; with Semliki Forest virus [4] it was 155 mg/kg; in the assay on Semliki Forest virus [5] it was 175 mg/kg. Further, the IFN result in [8] was “>=2000 ml”.

As to `COc1cccc(-c2nc(N)nc(O)c2I)c1`, the ED50 in the assay with Semliki Forest virus [3] is 40 mg/kg; in the assay on Semliki Forest virus [4], greater than 400 mg/kg; with Semliki Forest virus [5] it was greater than 400 mg/kg. The molecule further had a Protection index in the assay with Mus musculus [9] of 0.54. Also, the IFN in the assay with Mus musculus [10] is given as 10 units/mL.

Take `Nc1nc(O)c(Cl)c(-c2cccc(F)c2F)n1`: the IFN in the assay with Mus musculus [2] was 500 units/mL. In the assay on Human alphaherpesvirus 1, this molecule showed a Protection index of 0.93. Besides, the ED50 with Semliki Forest virus [3] was 70 mg/kg; with Semliki Forest virus [5] it was 200 mg/kg.

As for `Nc1nc(O)c(I)c(-c2ccccc2F)n1`, the ED50 in the assay with Semliki Forest virus [3] is 105 mg/kg; in the assay on Semliki Forest virus [4], greater than 400 mg/kg; with Semliki Forest virus [5] it was greater than 400 mg/kg. Besides, in the assay on Mus musculus [9], the Protection index is recorded as 0.67. Moreover, the IFN with Mus musculus [6] turned out to be 500 units/mL.

Turning to `Nc1nc(O)c(I)c(-c2cccc(Br)c2)n1`, the ED50 was 65 mg/kg in the assay with Semliki Forest virus [3], 90 mg/kg in the assay on Semliki Forest virus [4] and greater than 400 mg/kg in the assay with Semliki Forest virus [5]. The IFN in the assay on Mus musculus [11] came out at 500 mL.

`Nc1nc(O)c(Br)c(-c2cccc(Br)c2)n1`: in the assay with Human alphaherpesvirus 1, the Protection index is on record as 0.47. Further, the ED50 in the assay on Semliki Forest virus [3] is 110 mg/kg; in the assay with Semliki Forest virus [4], greater than 400 mg/kg; in the assay on Semliki Forest virus [5], greater than 400 mg/kg. Moreover, the IFN in the assay with Mus musculus [11] is 500 mL.

Turning to `Nc1nc(O)c(Cl)c(-c2cccc(F)c2)n1`, in the assay with Mus musculus [1], the Protection index is on record as 0.61. The values for the ED50 in the assay with Semliki Forest virus [3], in the assay with Semliki Forest virus [4] and with Semliki Forest virus [5] were 30 mg/kg, 100 mg/kg and greater than 400 mg/kg, respectively. Besides, in assay [8], the IFN entry is given as “>=2000 ml”.

Regarding `COc1cccc(-c2nc(N)nc(O)c2Cl)c1`, the ED50 with Semliki Forest virus [3] was 15 mg/kg; with Semliki Forest virus [4] it was 205 mg/kg; in the assay with Semliki Forest virus [5], greater than 400 mg/kg. Besides, the Protection index with Mus musculus [9] stood at 0.92. Besides, the IFN in assay [8] stood at 50 units/mL.

Regarding `Nc1nc(O)c(Br)c(-c2ccccc2F)n1`, the ED50 in the assay with Semliki Forest virus [3] was 25 mg/kg; in the assay on Semliki Forest virus [4], 200 mg/kg; in the assay with Semliki Forest virus [5] it was greater than 400 mg/kg. For the same molecule, in the assay with Mus musculus [9], the Protection index is given as 0.69. The molecule further had an IFN in assay [8] of 50 units/mL.

`Nc1nc(O)c(Br)c(-c2ccc(F)cc2)n1`: in the assay on Mus musculus [2], the IFN is 500 units/mL. The molecule further registered a Protection index in the assay on Human alphaherpesvirus 1 of 0.46. Besides, the ED50 in the assay on Semliki Forest virus [3] was 160 mg/kg; in the assay on Semliki Forest virus [4], greater than 400 mg/kg; in the assay on Semliki Forest virus [5], greater than 400 mg/kg.

In the assay on Mus musculus [2], `Nc1nc(O)c(I)c(-c2cccc(Cl)c2)n1` registered an IFN of 500 units/mL. In the assay with Human alphaherpesvirus 1, this molecule gave a Protection index of 0.65. Besides, the values for the ED50 with Semliki Forest virus [3], in the assay on Semliki Forest virus [4] and with Semliki Forest virus [5] were 35 mg/kg, 250 mg/kg and greater than 400 mg/kg, respectively.
